Reference: ChEMBL document CHEMBL5252538, “β-Lactam analogues of combretastatin A-4 prevent metabolic inactivation by glucuronidation in chemoresistant HT-29 colon cancer cells” (Eur J Med Chem, 2017)
Calls of active or inactive are those of the source. No cut-off for these calls is given here.

What was measured:
HT-29 [1] = assay: Induction of cell cycle arrest in human HT-29 cells assessed as accumulation of cells in sub-G1 phase at 0.5 uM incubated for 72 hrs by RNase/PI staining based flow cytometry analysis (reference value: 6%); format: functional
Outline: (§1)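 HT-29 treated with vehicle (0.1% ethanol v/v) or compound at 0.5 µM for 24, 48 and 72 h. Adherent plus detached cells collected, fixed overnight in ice-cold 70% ethanol at −20 °C, stained with PI (50 µg/mL) plus RNase A (50 µg/mL) 30 min at 37 °C. 10,000 cells analysed by flow cytometry at 488 nm; sub-G1, G0/G1, G2/M gated on DNA content; mean of three experiments.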

[2] = Stability in phosphate buffer at pH 7.4 assessed as half life at 30 ug/ml measured for 24 hrs by analytical HPLC analysis; format: physicochemical; details: dose 30 µg/ml
[3] = Stability in phosphate buffer at pH 4 assessed as half life at 30 ug/ml measured for 24 hrs by analytical HPLC analysis; format: physicochemical; details: dose 30 µg/ml
[4] = Stability in phosphate buffer at pH 9 assessed as half life at 30 ug/ml measured for 24 hrs by analytical HPLC analysis; format: physicochemical; details: dose 30 µg/ml
MCF7 [5] = assay: Antiproliferative activity against […] human MCF7 cells assessed as inhibition of cell growth incubated for 72 hrs by alamar blue assay; format: functional, cell-based; details: MCF7, 72 h
Outline: (§2)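 Cells seeded 24 h before treatment (HL-60 4 × 10⁴, MCF-7 5 × 10³ per well), then given medium, vehicle (1% ethanol v/v) or serial dilutions (eight concentrations) for 72 h. Alamar Blue (10% v/v) added for 3–5 h at 37 °C in the dark, fluorescence read at ex 530/em 590 nm. Viability expressed relative to vehicle (100%), IC50 from dose–response curves; three experiments in triplicate.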

HL-60 [6] = assay: Antiproliferative activity against […] human HL-60 cells assessed as inhibition of cell growth incubated for 72 hrs by alamar blue assay; format: functional, cell-based; details: HL-60, 72 h; outline: as §2
HT-29 [7] = assay: Antiproliferative activity against combretastatin A-4 resistant human HT-29 cells assessed as inhibition of cell growth incubated for 72 hrs by SRB assay; format: functional, cell-based; details: HT-29, 72 h
Outline: (§3)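 HT-29 (DMEM Glutamax, 10% FBS) seeded at 1 × 10⁴ cells/well, treated after 24 h with vehicle (1% ethanol v/v) or serial dilutions (eight concentrations) for 72 h; viability measured by sulforhodamine B protocol. Percent viability relative to vehicle control, IC50 from dose–response curves; mean of three experiments in triplicate.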

[8] = test system: Panel NCI-60 (60 carcinoma cell lines); assay: Antiproliferative activity against human panel NCI-60 (60 carcinoma cell lines) assessed as inhibition of cell growth at 10 uM incubated for 72 hrs by SRB assay; format: functional, cell-based
MCF7 [9] = assay: Antiproliferative activity against human MCF7 cells assessed as inhibition of cell growth incubated for 72 hrs by SRB assay; format: functional
HT-29 [10] = assay: Antiproliferative activity against human HT-29 cells assessed as inhibition of cell growth incubated for 72 hrs by SRB assay; format: functional; outline: as §3
HL-60 [11] = assay: Antiproliferative activity against human HL-60 cells assessed as inhibition of cell growth incubated for 72 hrs by SRB assay; format: functional
[12] = test system: Panel NCI-60 (60 carcinoma cell lines); assay: Antiproliferative activity against human panel NCI-60 (60 carcinoma cell lines) incubated for 72 hrs by SRB assay; format: functional; details: read-out: LC50 (the source's name)
MCF7 [13] = assay: Induction of cell cycle arrest in human MCF7 cells assessed as accumulation of cells at G2/M phase at 0.5 uM incubated for 24 hrs by RNase/PI staining based flow cytometry analysis (reference value: 24%); format: functional
MCF7 [14] = assay: Induction of cell cycle arrest in human MCF7 cells assessed as accumulation of cells at sub-G1 phase at 0.5 uM incubated for 72 hrs by RNase/PI staining based flow cytometry analysis (reference value: 4%); format: functional
HT-29 [15] = assay: Induction of cell cycle arrest in human HT-29 cells assessed as accumulation of cells at G2/M phase at 0.5 uM incubated for 72 hrs by RNase/PI staining based flow cytometry analysis relative to control; format: functional; outline: as §1
HT-29 [16] = assay: Induction of cell cycle arrest in human HT-29 cells assessed as reduction in cells in G0 phase at 0.5 uM incubated for 72 hrs by RNase/PI staining based flow cytometry analysis; format: functional; outline: as §1
HT-29 [17] = assay: Induction of cell cycle arrest in human HT-29 cells assessed as reduction in cells in S phase at 0.5 uM incubated for 72 hrs by RNase/PI staining based flow cytometry analysis; format: functional; outline: as §1
HT-29 [18] = assay: Induction of apoptosis in human HT-29 cells assessed as decrease in Mcl-1 protein expression at 0.1 to 1 uM incubated for 48 hrs by Western blot analysis; format: functional, cell-based; details: dose 0.1-1 µM
Outline: (§4)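 HT-29 seeded at 1 × 10⁵ cells per T25 flask; left untreated, given vehicle (0.1% EtOH v/v) or compound at 0.1 or 1 µM for 48 h. Whole-cell lysates in RIPA with protease/phosphatase inhibitors, equal protein (BCA) on 12% SDS-PAGE, PVDF; probed for Mcl-1, PARP, Bax (1:1000), HRP secondary, ECL detection, GAPDH loading control; three independent occasions.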

HT-29 [19] = assay: Induction of apoptosis in human HT-29 cells assessed as upregulation of Bax protein expression at 0.1 to 1 uM incubated for 48 hrs by Western blot analysis; format: functional, cell-based; details: dose 0.1-1 µM; outline: as §4
HT-29 [20] = assay: Induction of apoptosis in human HT-29 cells assessed as increase in PARP cleavage at 0.1 uM incubated for 48 hrs by Western blot analysis; format: functional, cell-based; outline: as §4
Tubulin (Bos taurus) = Tubulin (Bos taurus) (UniProt Q6B856+Q862L2+Q862F3); assay: Inhibition of bovine tubulin polymerisation assessed as fold reduction in Vmax at 10 uM measured every 30 secs for 30 mins by spectrophotometric method relative to control; format: protein assay
Tubulin (Homo sapiens) [21] = target: T1, Tubulin (Homo sapiens) (UniProt P68371+Q9H4B7+P0DPH7+P68366+Q13509+Q71U36+P04350+Q3ZCM7+P07437+P68363+Q9BQE3+Q6PEY2+Q13885+Q9BVA1+Q9BUF5); assay: Induction of microtubule disruption in human MCF7 cells assessed as inhibition of microtubule formation at 0.5 uM incubated for 16 hrs by immunofluorescence based confocal microscopic analysis; format: cell-based
Outline: (§5)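 MCF-7 seeded at 1 × 10⁵ cells/mL on chamber slides, treated 16 h with vehicle (1% ethanol v/v), CA-4 (0.1 µM) or compounds (0.5 µM). Paraformaldehyde fixation (4%, 20 min), Triton X-100 permeabilisation, BSA block, anti-α-tubulin-FITC (DM1A) plus Alexa Fluor 488, DAPI mounting; confocal imaging with identical settings per experiment; three independent occasions.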

Tubulin (Homo sapiens) [22] = target: T1, Tubulin (Homo sapiens); assay: Induction of microtubule disruption in human MCF7 cells assessed as shrunken spindle shaped microtubule formation at 0.5 uM incubated for 16 hrs by immunofluorescence based confocal microscopic analysis; format: cell-based; outline: as §5
Tubulin (Homo sapiens) [23] = target: T1, Tubulin (Homo sapiens); assay: Induction of microtubule disruption in human MCF7 cells assessed as depolymerization of microtubules at 0.5 uM incubated for 16 hrs by immunofluorescence based confocal microscopic analysis; format: cell-based; outline: as §5
Tubulin (Homo sapiens) [24] = target: T1, Tubulin (Homo sapiens); assay: Induction of microtubule disruption in human HT-29 cells assessed as complete loss of microtubule structure at 0.5 uM incubated for 16 hrs by immunofluorescence based confocal microscopic analysis; format: cell-based
Outline: (§6)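 Fixed in 4% paraformaldehyde, permeabilised in 0.5% Triton X-100, blocked in 5% BSA, stained with anti-α-tubulin-FITC (DM1A, 1:100, 2 h) and Alexa Fluor 488, DAPI counterstain; confocal imaging, three occasions.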

Tubulin (Homo sapiens) [25] = target: T1, Tubulin (Homo sapiens); assay: Induction of microtubule disruption in human HT-29 cells assessed as appearance of multiple micronucleus at 0.5 uM incubated for 16 hrs by immunofluorescence based confocal microscopic analysis; format: cell-based; outline: as §6
[26] = target: T2, Tubulin beta (Homo sapiens) (UniProt P68371+Q9H4B7+Q13509+P04350+Q3ZCM7+P07437+Q13885+Q9BVA1+Q9BUF5+A6NNZ2); assay: Binding affinity to colchicine binding site of beta-tubulin in human MCF7 cells assessed as inhibition of beta-tubulin-EBI adduct formation at 10 uM pretreated for 2 hrs followed by EBI addition and measured after 1.5 hrs by Western blot analysis; format: cell-based; details: time 3.5 hrs
Outline: (§7)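 Cells seeded at 5 × 10⁴/well, grown overnight, treated with vehicle (0.1% ethanol v/v) or compound (10 µM) for 2 h, then EBI (100 µM) added for 1.5 h. Cells washed with ice-cold PBS, lysed in Laemmli buffer, run on SDS-PAGE, blotted and probed for β-tubulin to detect the faster-migrating β-tubulin–EBI adduct; GAPDH reprobe for loading; three independent experiments.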

[27] = target: T2, Tubulin beta (Homo sapiens); assay: Binding affinity to colchicine binding site of beta-tubulin in human HT-29 cells assessed as inhibition of beta-tubulin-EBI adduct formation at 10 uM pretreated for 2 hrs followed by EBI addition and measured after 1.5 hrs by Western blot analysis; format: cell-based; details: time 3.5 hrs; outline: as §7
HT-29 [28] = assay: Induction of cell cycle arrest in human HT-29 cells assessed as accumulation of cells at G0/G1 phase at 1 uM incubated for 24 hrs by RAase A/PI staining based flow cytometry analysis (reference value: 57%); format: functional
HT-29 [29] = assay: Induction of cell cycle arrest in human HT-29 cells assessed as accumulation of cells at G2/M phase at 1 uM incubated for 24 hrs by RAase A/PI staining based flow cytometry analysis (reference value: 16%); format: functional
HT-29 [30] = assay: Induction of cell cycle arrest in human HT-29 cells assessed as accumulation of cells at G0/G1 phase at 1 uM incubated for 24 hrs in presence of 2,3-bis(amino((2aminophenyl)thio)methylene)succinonitrile by RAase A/PI staining based flow cytometry analysis (reference value: 57%); format: functional
HT-29 [31] = assay: Induction of cell cycle arrest in human HT-29 cells assessed as accumulation of cells at G2/M phase at 1 uM incubated for 24 hrs in presence of 2,3-bis(amino((2-aminophenyl)thio)methylene)succinonitrile by RAase A/PI staining based flow cytometry analysis (reference value: 16%); format: functional
Tubulin (Homo sapiens) [32] = target: T1, Tubulin (Homo sapiens); assay: Induction of microtubule disruption in human HT-29 cells assessed as effect on microtubule organization at 1 uM incubated for 16 hrs by immunofluorescence based confocal microscopic analysis; format: cell-based

COc1cc(N2C(=O)C(O)C2c2ccc(SC)cc2)cc(OC)c1OC (racemic)
Activity (HT-29 [1]): 15%
half-life at 30 ug/ml [2]: > 24 h
half-life at 30 ug/ml [3]: 16 h
half-life at 30 ug/ml [4]: 16 h
IC50 (MCF7 [5]): 5 nM
IC50 (HL-60 [6]): 15 nM
IC50 (HT-29 [7]): 15 nM
inhibition [8]: Active
GI50 (MCF7 [9]): < 10 nM
GI50 (HT-29 [10]): < 10 nM
GI50 (HL-60 [11]): < 10 nM
CC50 [12]: > 100000 nM
Activity (MCF7 [13]): 70%
Activity (MCF7 [14]): 12%
Activity (HT-29 [15]): 68%
Activity (HT-29 [16]): Active
Activity (HT-29 [17]): Active
Activity (HT-29 [18]): Active
Activity (HT-29 [19]): Active
Activity (HT-29 [20]): Active
fold change (FC) (Tubulin (Bos taurus)): 3.5
Activity (Tubulin (Homo sapiens) [21]): Active
Activity (Tubulin (Homo sapiens) [22]): Active
Activity (Tubulin (Homo sapiens) [23]): Active
Activity (Tubulin (Homo sapiens) [24]): Active
Activity (Tubulin (Homo sapiens) [25]): Active
inhibition [26]: Active
inhibition [27]: Active

COc1cc(N2C(=O)C(c3ccccc3)C2c2ccc(SC)cc2)cc(OC)c1OC (racemic)
half-life at 30 ug/ml [2]: 15 h
half-life at 30 ug/ml [3]: 10 h
half-life at 30 ug/ml [4]: 8 h
IC50 (MCF7 [5]): 65 nM
IC50 (HL-60 [6]): 59 nM
IC50 (HT-29 [7]): 56 nM
inhibition [8]: Active
GI50 (MCF7 [9]): 35 nM
GI50 (HT-29 [10]): 32 nM
GI50 (HL-60 [11]): 23 nM
CC50 [12]: > 100000 nM
Activity (MCF7 [13]): 65%
Activity (MCF7 [14]): 11%
Activity (HT-29 [18]): Active
Activity (HT-29 [19]): Active
Activity (HT-29 [20]): Active
fold change (FC) (Tubulin (Bos taurus)): 3.4
Activity (Tubulin (Homo sapiens) [21]): Active
Activity (Tubulin (Homo sapiens) [22]): Active
Activity (Tubulin (Homo sapiens) [23]): Active

COc1ccc(/C=C\c2cc(OC)c(OC)c(OC)c2)cc1O [COMBRETASTATIN A4]
Activity (HT-29 [28]): 52%
Activity (HT-29 [29]): 15%
Activity (HT-29 [30]): 14%
Activity (HT-29 [31]): 50%
IC50 (MCF7 [5]): 3.5 nM
IC50 (HL-60 [6]): 1.9 nM
IC50 (HT-29 [7]): 4160 nM
fold change (FC) (Tubulin (Bos taurus)): 2
Activity (Tubulin (Homo sapiens) [32]): inactive
inhibition [26]: Active
